What was measured:
Type in all cases: functional
[1] = system: SN12C; experiment: Growth inhibition of human SN12C cells assessed as cell growth at 10^-5 M incubated for 48 hrs by sulforhodamine B assay; details: read-out: Activity
[2] = Growth inhibition of human SNB75 cells assessed as cell growth at 10^-7 M incubated for 48 hrs by sulforhodamine B assay; details: SNB-75, 48 h, read-out: Activity
[3] = Growth inhibition of human Caki1 cells assessed as cell growth at 10^-6 M incubated for 48 hrs by sulforhodamine B assay; details: CAKI-1, 48 h, read-out: Activity
Summary of the method: (§1)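 Cells seeded at 5,000–40,000/well according to doubling time and preincubated 24 h at 37 °C, 5% CO2. Time-zero plates were TCA-fixed. DMSO concentrate was diluted in medium with 50 µg/ml gentamicin to give five concentrations (10-fold or ½ log steps), then exposed 48 h. Cells were TCA-fixed, stained with 0.4% SRB and read at 515 nm. Percent growth was taken against time-zero and control; GI50, TGI and LC50 derived.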

[4] = system: SR; experiment: Growth inhibition of human SR cells assessed as cell growth at 10^-7 M incubated for 48 hrs by sulforhodamine B assay; details: read-out: Activity
[5] = system: U-251; experiment: Growth inhibition of human U251 cells assessed as cell growth at 10^-5 M incubated for 48 hrs by sulforhodamine B assay; details: U-251, 48 h, read-out: Activity
[6] = system: NCI-H226; experiment: Growth inhibition of human NCI-H226 cells assessed as cell growth at 10^-6 M incubated for 48 hrs by sulforhodamine B assay; details: NCI-H226, 48 h, read-out: Activity
[7] = Growth inhibition of human UO31 cells assessed as cell growth at 10^-6 M incubated for 48 hrs by sulforhodamine B assay; details: UO-31, 48 h, read-out: Activity
[8] = Growth inhibition of human HCT116 cells assessed as cell growth at 10^-4 M incubated for 48 hrs by sulforhodamine B assay; details: HCT-116, 48 h, read-out: Activity; summary of the method: as §1
[9] = Growth inhibition of human UACC257 cells assessed as cell growth at 10 uM incubated for 48 hrs by sulforhodamine B assay; details: UACC-257, 48 h, read-out: Activity
[10] = Growth inhibition of human HOP62 cells incubated for 48 hrs by sulforhodamine B assay; details: HOP-62, 48 h; summary of the method: as §1
[11] = Growth inhibition of human OVCAR5 cells assessed as cell growth at 10^-4 M incubated for 48 hrs by sulforhodamine B assay; details: OVCAR-5, 48 h, read-out: Activity
[12] = system: ACHN; experiment: Growth inhibition of human ACHN cells assessed as cell growth at 10^-6 M incubated for 48 hrs by sulforhodamine B assay; details: read-out: Activity
Summary of the method: (§2)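 Five-dose assay: five concentrations from 10-fold or ½-log serial dilutions. Cells are plated at 5,000–40,000 per well according to doubling time, grown 24 h, then exposed 48 h at 37 °C, 5% CO₂. Fixed with cold 50% TCA (final addition) for 60 min at 4 °C and stained with 0.4% SRB in 1% acetic acid. Bound dye is solubilized in 10 mM Tris base and read at 515 nm. GI₅₀ is where [(Ti−Tz)/(C−Tz)]×100 = 50, with a time-zero plate as Tz.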

[13] = system: EKVX; experiment: Growth inhibition of human EKVX cells incubated for 48 hrs by sulforhodamine B assay; summary of the method: as §1
[14] = system: K562; experiment: Growth inhibition of human K562 cells assessed as cell growth at 10^-8 M incubated for 48 hrs by sulforhodamine B assay; details: K562, 48 h, read-out: Activity
[15] = system: ACHN; experiment: Growth inhibition of human ACHN cells incubated for 48 hrs by sulforhodamine B assay; summary of the method: as §2
[16] = Growth inhibition of human BT549 cells assessed as cell growth at 10^-6 M incubated for 48 hrs by sulforhodamine B assay; details: BT-549, 48 h, read-out: Activity; summary of the method: as §2
[17] = Growth inhibition of human SNB75 cells assessed as cell growth at 10^-6 M incubated for 48 hrs by sulforhodamine B assay; details: SNB-75, 48 h, read-out: Activity
[18] = system: MDA-MB-468; experiment: Growth inhibition of human MDA-MB-468 cells assessed as cell growth at 10^-5 M incubated for 48 hrs by sulforhodamine B assay; details: MDA-MB-468, 48 h, read-out: Activity
[19] = system: SK-MEL-28; experiment: Growth inhibition of human SK-MEL-28 cells assessed as cell growth at 10 uM incubated for 48 hrs by sulforhodamine B assay; details: SK-MEL-28, 48 h, read-out: Activity
[20] = system: NCI/ADR-RES; experiment: Growth inhibition of human NCI/ADR-RES cells assessed as cell growth at 10^-6 M incubated for 48 hrs by sulforhodamine B assay; details: read-out: Activity
[21] = Growth inhibition of human BT549 cells assessed as cell growth at 10^-7 M incubated for 48 hrs by sulforhodamine B assay; details: BT-549, 48 h, read-out: Activity; summary of the method: as §2
[22] = Growth inhibition of human TK10 cells incubated for 48 hrs by sulforhodamine B assay; details: TK-10, 48 h
Summary of the method: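 Cells were plated at 5,000–40,000 per well according to doubling time and preincubated 24 h at 37 °C in 5% CO2; time-zero plates were then TCA-fixed. Five concentrations (10-fold or ½-log dilutions, DMSO stock) were incubated 48 h. Cells were TCA-fixed, stained with 0.4% SRB and read at 515 nm. GI50 was taken where [(Ti−Tz)/(C−Tz)]×100 = 50.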

[23] = system: A498; experiment: Growth inhibition of human A498 cells assessed as cell growth at 10 uM incubated for 48 hrs by sulforhodamine B assay; details: A498, 48 h, read-out: Activity
Summary of the method: (§3)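 One-dose screen at 10 µM final. Cells are plated at 5,000–40,000 per well according to doubling time and preincubated 24 h at 37 °C, 5% CO₂. Compound (DMSO stock diluted in medium with 50 µg/ml gentamicin) is then added for 48 h. Growth percent is read by sulforhodamine B staining, absorbance at 515 nm.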

[24] = Growth inhibition of human HOP92 cells assessed as cell growth at 10^-4 M incubated for 48 hrs by sulforhodamine B assay; details: HOP-92, 48 h, read-out: Activity
[25] = system: 786-0; experiment: Growth inhibition of human 786-0 cells assessed as cell growth at 10 uM incubated for 48 hrs by sulforhodamine B assay; details: 786-0, 48 h, read-out: Activity; summary of the method: as §3
[26] = read-out: LC50 (the source's name)
[27] = read-out: pLC50 (the source's name) (converted)

Compound `c1ccc(-c2nc(Nc3ccc(-c4nc5ccccc5[nH]4)cc3)nc(N3CCOCC3)n2)cc1` has a growth at 10 µM [1] of -60%, a growth at 0.1 µM [2] of 96% and a growth at 1 µM [3] of 68%. The growth at 0.1 µM [4] was 58%, the growth at 10 µM [5] was -85% and the growth at 1 µM [6] was 117%. For the same compound, the growth at 1 µM [7] was 68%, the growth at 100 µM [8] was -69% and the growth at 10 µM [9] was -56.4%. It also gave a GI50 ([10]; read-out: GI50) of 1.73 µM, an LC50 ([10]; read-out: LC50) of 7.16 µM and a TGI ([10]; read-out: TGI) of 3.52 µM. It also gave a GI50 ([10]; read-out: pGI50 (converted)) of 1.74 µM, an LC50 ([10]; read-out: pLC50 (converted)) of 7.08 µM and a TGI ([10]; read-out: pTGI (converted)) of 3.55 µM. It also gave a growth at 100 µM [11] of -75%, a growth at 1 µM [12] of 64% and a GI50 ([13]; read-out: GI50) of 1.59 µM. It also gave an LC50 ([13]; read-out: LC50) of 7.33 µM, a TGI ([13]; read-out: TGI) of 3.42 µM and a GI50 ([13]; read-out: pGI50 (converted)) of 1.58 µM. The LC50 ([13]; read-out: pLC50 (converted)) was 7.41 µM, the TGI ([13]; read-out: pTGI (converted)) was 3.39 µM and the growth at 0.01 µM [14] was 86%. The GI50 ([15]; read-out: GI50) was 1.25 µM, the CC50 [15, 26] was 6.04 µM and the TGI ([15]; read-out: TGI) was 2.74 µM. For the same compound, the GI50 ([15]; read-out: pGI50 (converted)) was 1.26 µM, the CC50 [15, 27] was 6.03 µM and the TGI ([15]; read-out: pTGI (converted)) was 2.75 µM. For the same compound, the growth at 1 µM [16] was 100%, the growth at 1 µM [17] was 88% and the growth at 10 µM [18] was -57%. It also gave a growth at 10 µM [19] of -82.8%, a growth at 1 µM [20] of 81% and a growth at 0.1 µM [21] of 100%. For the same compound, the GI50 ([22]; read-out: GI50) was 2.15 µM, the CC50 [22, 26] was 6.58 µM and the TGI ([22]; read-out: TGI) was 3.76 µM. It also gave a GI50 ([22]; read-out: pGI50 (converted)) of 2.14 µM, a CC50 [22, 27] of 6.61 µM and a TGI ([22]; read-out: pTGI (converted)) of 3.8 µM. The growth at 10 µM [23] was -83.4%, the growth at 100 µM [24] was -85% and the growth at 10 µM [25] was -88.9%.
`Clc1ccc(-c2nc(Nc3ccc(-c4nc5ccccc5[nH]4)cc3)nc(N3CCOCC3)n2)cc1` gave a growth at 10 µM [1] of -77%, a growth at 0.1 µM [2] of 79% and a growth at 1 µM [3] of 76%. For the same compound, the growth at 0.1 µM [4] was -5%, the growth at 10 µM [5] was -92% and the growth at 1 µM [6] was 100%. For the same compound, the growth at 1 µM [7] was 80%, the growth at 100 µM [8] was -34% and the growth at 10 µM [9] was -82.5%. It also gave a GI50 ([10]; read-out: GI50) of 1.4 µM, a TGI ([10]; read-out: TGI) of 3.04 µM and a GI50 ([10]; read-out: pGI50 (converted)) of 1.41 µM. It also gave a TGI ([10]; read-out: pTGI (converted)) of 3.02 µM, a growth at 100 µM [11] of -16% and a growth at 1 µM [12] of 53%. For the same compound, the GI50 ([13]; read-out: GI50) was 1.14 µM, the TGI ([13]; read-out: TGI) was 2.63 µM and the GI50 ([13]; read-out: pGI50 (converted)) was 1.15 µM. For the same compound, the TGI ([13]; read-out: pTGI (converted)) was 2.63 µM, the growth at 0.01 µM [14] was 96% and the GI50 ([15]; read-out: GI50) was 1.05 µM. It also gave a TGI ([15]; read-out: TGI) of 2.38 µM, a GI50 ([15]; read-out: pGI50 (converted)) of 1.05 µM and a TGI ([15]; read-out: pTGI (converted)) of 2.4 µM. The growth at 1 µM [16] was 86%, the growth at 1 µM [17] was 95% and the growth at 10 µM [18] was -71%. For the same compound, the growth at 10 µM [19] was -84.7%, the growth at 1 µM [20] was 37% and the growth at 0.1 µM [21] was 93%. The GI50 ([22]; read-out: GI50) was 1.96 µM, the CC50 [22, 26] was 5.97 µM and the TGI ([22]; read-out: TGI) was 3.42 µM. It also gave a GI50 ([22]; read-out: pGI50 (converted)) of 1.95 µM, a CC50 [22, 27] of 6.03 µM and a TGI ([22]; read-out: pTGI (converted)) of 3.39 µM. The growth at 10 µM [23] was -81.5%, the growth at 100 µM [24] was -67% and the growth at 10 µM [25] was -94.5%.

— ChEMBL document CHEMBL3808334, “Synthesis and in vitro evaluation of novel triazine analogues as anticancer agents and their interaction studies with bovine serum albumin” (Eur J Med Chem, 2016)
